# Sampled rows, rich in hits. Any-hit rate of the full collection: about 4.9%.
# Hep lipid drop: modulators of hepatic lipid droplet formation | inhibition, % at 6.5 µM | hit rate 0.4% among 240,000 | AML12 mouse hepatocytes, oleate lipid droplets, BODIPY imaging;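 active means lipid droplet intensity inhibited by at least 50%, with more than 500 cells counted; inconclusive means wells with under 300 cells, treated as cytotoxic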
#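 Material: mouse AML12 hepatocyte cell line, fixed after treatment; Timing: compound with oleate, overnight; Technique: high-content imaging of BODIPY-stained droplets and DAPI nuclei; Probe or stimulus: oleate, 100 µM final; Dosing: compound at 6.5 µM only.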
# PHOSPHO1 inh: inhibitors of human PHOSPHO1 phosphatase; AID 1565; recombinant PHOSPHO1, absorbance phosphatase assay; hit rate 1.1% among 290,000; inhibition, % at 13.3 µM; Q8TCT1; in the data active means inhibition above about 60%
# Target sequence (Q8TCT1 whole entry, looked up): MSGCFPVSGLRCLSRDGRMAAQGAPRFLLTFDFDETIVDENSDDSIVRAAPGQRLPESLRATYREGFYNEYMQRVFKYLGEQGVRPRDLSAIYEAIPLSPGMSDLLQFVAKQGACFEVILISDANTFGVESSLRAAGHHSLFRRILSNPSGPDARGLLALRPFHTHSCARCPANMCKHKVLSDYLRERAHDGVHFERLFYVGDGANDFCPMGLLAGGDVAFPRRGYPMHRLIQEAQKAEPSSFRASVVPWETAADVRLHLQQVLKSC
# CHT allo act: human CHT allosteric activation; AID 488977; B-score at 10 µM; hit rate 0.49% among 310,000; CHT-expressing cells, membrane potential dye, choline EC20; active compounds read high; LV-AA mutant CHT in HEK293 cells; Q9GZV3;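 active means initial fluorescence not abnormally high and integrated response B-score, plate-corrected, over 3 SD above library mean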
# CHT block: inhibits the human high affinity choline transporter. B-score at 10 µM. CHT-expressing cells, membrane potential dye, choline response; active compounds read low. hit rate 0.86% among 310,000. Q9GZV3;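 active means B-score over 3 SD under the library average, and starting fluorescence ratio not unusually high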;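 further: choline stimulus applied at its EC90 after an EC20 pre-addition; B-score computed on integrated fluorescence ratio after choline addition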
# HSF-1 act: increases HSF-1 driven luciferase reporter signal | AID 504408 | NIH3T3-HGL HSF-1 luciferase reporter, MG132, 8 h; 100% = twice DMSO control signal | activation, % at 9 µM | hit rate 1.7% among 300,000;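 active means mean replicate activation of at least 50% with a set share of replicates each reaching 50%; inconclusive means only one of those two conditions met; inactive means mean below 50% and too few replicates reaching it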
# HSF1 inhib: HSF1 inhibition; NIH3T3-HGL HSE-luciferase, MG132-induced, luminescence 8 h; active compounds read low; activity change, negative = inhibition, % at 7.5 µM (by protocol); hit rate 0.77% among 300,000;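 active means more than half of replicate wells show activity change below -50%, luminescence cut by over half; inconclusive means some wells, but at most half, below -50%; inactive means no replicate well below -50%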;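 further: luciferase reports HSF-1 transcriptional activity via heat shock element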
# Numbers stand for hits; 0 = inactive; ? = inconclusive; - = no result shown.
SMILES,Hep lipid drop,PHOSPHO1 inh,CHT allo act,CHT block,HSF-1 act,HSF1 inhib
Cc1c(N2C(=O)c3ccc4c5c(ccc(c35)C2=O)CC4)c(=O)n(-c2ccccc2)n1C,0,78,0,0,0,0
O=C(CCl)N=c1sccn1Cc1ccc(Cl)cc1Cl,?,0,0,0,0,-97.5
Cc1cc(-c2ccco2)n(CC(=O)NCc2ccco2)n1,-,0,0,0,0,0
COc1ccccc1OCc1cc(-c2ccccc2)no1,0,0,0,0,53.0,0
CCC(=O)N1N=C(c2ccc(Cl)cc2)CC1c1ccco1 (configuration not stated),0,0,0,0,0,0
COc1ccc(CCNC(=O)CSc2nn3c(=O)c(C)nnc3s2)cc1OC,0,0,0,0,0,0
CCn1c(SCc2ccc(C#N)cc2)nnc1-c1cccc(Cl)c1,0,0,0,0,0,0
CCn1c(SCC(=O)Nc2oc(C)c3c(C)n[nH]c(=O)c23)nc2sc(C)c(C)c2c1=O,-,-,0,0,0,-71.3
Cc1ccc(C2=NNC(C(O)C(O)C(O)C(O)CO)S2)cc1 (configuration not stated),0,90.4,0,0,0,0
N=c1c(S(=O)(=O)c2ccc(Cl)cc2)cc2c(=O)n3ccccc3nc2n1Cc1ccco1,0,0,0,0,137,0
S=c1[nH]nc(-c2cccnc2)n1/N=C/C=C/c1ccccc1,0,67.4,0,0,0,0
Clc1ccc(-n2ncc3c(NCc4cccs4)ncnc32)cc1,-,-,0,0,57,0
CN(C)CCNC(=O)c1coc(=O)c(Br)c1,-,0,0,0,-,-
Cc1ccsc1/C=N/n1c(-c2ccco2)n[nH]c1=S,-,62,0,0,0,0
CC(C)(C)S(=O)(=O)Cc1nc(-c2ccc(Cl)c(Cl)c2)cs1,0,0,0,0,0,0
Cc1ccc2[nH]c3c(c2c1)CC/C(=C/c1ccccc1)C3=O,0,0,0,0,62,0
Cc1ccccc1OC1=NS(=O)(=O)c2ccccc21,0,0,0,0,0,0
CN(C)CCN(C(=O)c1ccc(C(=O)c2ccccc2)cc1)c1nc2cc3c(cc2s1)OCCO3,0,0,0,0,0,0
O=c1[nH]c(COc2ccc(Br)cc2Cl)nc2ccccc12,0,0,0,0,90,0
CCOC(=O)C1(Cc2ccccc2)CCCN(CCCn2cccn2)C1 (configuration not stated),0,64,0,0,0,?
Cc1cc(NC(=O)c2ccc(Cl)cc2)cc(C)c1OCC(=O)N1CCOCC1,0,0,0,0,54.0,0
CCc1ccccc1NC(=O)CSC1=C(C#N)C(c2ccc(O)c(OC)c2)C2=C(CCCC2=O)N1 (configuration not stated),0,0,0,0,0,0
Cc1ccc(C(=O)CN2CCC(NC(=O)C3CCCCC3)CC2)cc1,0,0,0,0,0,0
COc1ccc(NC(=S)N/N=C/c2ccc(F)cc2)cc1OC,0,0,0,0,55,0
CN(C)NC(=O)c1ccc([N+](=O)[O-])s1,0,0,0,0,0,0
SMILES,Hep lipid drop,PHOSPHO1 inh,CHT allo act,CHT block,HSF-1 act,HSF1 inhib
CC(NS(=O)(=O)c1ccc(Br)s1)c1ccccc1 (configuration not stated),0,0,0,0,0,0
Cc1ccc(Sc2c([N+](=O)[O-])ncn2C)cc1,-,0,0,0,0,0
CCn1c(SCC(=O)Nc2ccc3c(c2)OCO3)nc2c1c(=O)n(C)c(=O)n2C,0,0,0,0,0,0
CCOC(=O)C(C)n1cnc2sc3c(c2c1=O)CCC3 (configuration not stated),-,0,0,0,0,0
Cc1ccc2nc3c(cc(C(=O)NC4CCCC4)c(=N)n3CCCn3ccnc3)c(=O)n2c1,0,0,6.4,0,0,0
CC(C)C(c1nnnn1C1CCCC1)N1CCC(C(N)=O)CC1 (configuration not stated),0,0,0,0,0,0
CCN(CC)c1ccc(/C=C2\C(=O)c3ccc(C(=O)O)cc3C2=O)cc1,0,0,0,0,-,-
COc1ccc(NC(=O)c2cc(S(=O)(=O)N3CCCC3)cn2C)cc1Cl,0,0,0,0,0,0
Cc1nnc(N/N=C/c2ccc([N+](=O)[O-])cc2)n1N,0,0,0,0,0,0
O=C(CN1C(=O)NC2(CCSC2)C1=O)N1CCN(c2ccc(F)cc2)CC1 (configuration not stated),-,99,0,0,0,0
O=C1c2cccc3cccc(c23)C(=O)N1CCN1CCN(CC(O)COCc2ccc(Cl)cc2)CC1 (configuration not stated),0,0,0,0,73.5,0
CCCNc1nc(C)cc(-c2cc(C(=O)Nc3ccccc3)on2)n1,-,-,0,0,0,0
COc1ccc(C(=O)Nc2ccccc2C(=O)NCCCn2ccnc2)cc1,-,0,-,-,0,0
COc1ccc(CNC(=O)Cn2cc([N+](=O)[O-])nc2C)cc1,0,0,0,0,0,0
COc1ccc(/C=C/C(=O)c2c(O)cc(C)oc2=O)c(OC)c1,-,0,0,0,0,0
CCc1ccccc1NC1=NCC(=O)N1C1CCCCC1,-,0,0,0,59,0
COc1ccc(S(=O)(=O)Nc2cccc(-c3ccc4nncn4n3)c2)cc1,-,-,0,0,0,0
S=c1[nH]nc(-c2cccnc2)n1/N=C/c1ccccc1,0,0,0,0,0,0
CC(=O)c1sc(NC(=O)COc2ccc(Br)cc2)nc1C,0,0,0,0,0,0
CCC(=O)N1CCN(c2ccc(NC(=O)c3ccc([N+](=O)[O-])o3)cc2)CC1,0,0,-,-,0,-76
COc1cccc(OCc2nnc(SCC(=O)NCc3ccco3)n2C)c1,-,0,0,0,0,0
COCCCNC(=S)NC1CC2CCCC(C1)N2Cc1cccs1 (configuration not stated),-,69,0,0,0,0
COc1ccc(C2=NN(C(C#N)c3ccc(OC)cc3)C(c3ccccc3)C2)cc1 (configuration not stated),0,0,0,0,64,0
c1coc(Cn2c(SCc3nc4ccccc4[nH]3)nnc2-c2cnccn2)c1,-,90,0,0,0,0
CC(NC(=O)/C=C/c1ccco1)c1nc2ccccc2n1Cc1cccc(Cl)c1 (configuration not stated),0,0,0,0,70,0
SMILES,Hep lipid drop,PHOSPHO1 inh,CHT allo act,CHT block,HSF-1 act,HSF1 inhib
COc1ccccc1-n1c(CNC(=O)c2cccc([N+](=O)[O-])c2C)n[nH]c1=S,0,0,0,0,0,0
COC(=O)/C(=C\C(=O)c1ccccc1)Nc1ccc(OC)cc1,0,0,0,0,50.6,0
O=C(NCCc1ccccc1)C1CCCN1S(=O)(=O)c1ccc(Cl)cc1 (configuration not stated),0,0,0,0,0,0
C(#Cc1ccccc1)Cn1nnc2ccccc21,0,0,0,0,0,0
Fc1cccc(/C=N/NC(=S)Nc2ccccc2Cl)c1,0,0,0,0,87,0
Clc1ccc(OCc2nnc(SCc3nc4ccccc4[nH]3)n2Cc2ccco2)cc1,-,74,0,0,0,0
O=c1[nH]c2cc3c(cc2cc1CN(CC1CCCO1)S(=O)(=O)c1ccccc1)OCCO3 (configuration not stated),0,0,0,0,0,0
